# Measurements published in ChEMBL document CHEMBL1141088, “A new pyridazine series of GABAA alpha5 ligands” (J Med Chem, 2005).
# Assays:
# [1] = target: T1, GABA-A receptor; alpha-3/beta-3/gamma-2 (Homo sapiens, UniProt P18507+P28472+P34903); assay: Displacement of [3H]-Ro- 15-1788 binding from human recombinant Gamma-aminobutyric acid A receptor alpha-3-beta-3-gamma-2 expressed in mouse fibroblast L(tk-) cells (30 min at 24 degrees C, pH 7.4); assay type: cell-based
# T1 sequence (P18507 whole entry): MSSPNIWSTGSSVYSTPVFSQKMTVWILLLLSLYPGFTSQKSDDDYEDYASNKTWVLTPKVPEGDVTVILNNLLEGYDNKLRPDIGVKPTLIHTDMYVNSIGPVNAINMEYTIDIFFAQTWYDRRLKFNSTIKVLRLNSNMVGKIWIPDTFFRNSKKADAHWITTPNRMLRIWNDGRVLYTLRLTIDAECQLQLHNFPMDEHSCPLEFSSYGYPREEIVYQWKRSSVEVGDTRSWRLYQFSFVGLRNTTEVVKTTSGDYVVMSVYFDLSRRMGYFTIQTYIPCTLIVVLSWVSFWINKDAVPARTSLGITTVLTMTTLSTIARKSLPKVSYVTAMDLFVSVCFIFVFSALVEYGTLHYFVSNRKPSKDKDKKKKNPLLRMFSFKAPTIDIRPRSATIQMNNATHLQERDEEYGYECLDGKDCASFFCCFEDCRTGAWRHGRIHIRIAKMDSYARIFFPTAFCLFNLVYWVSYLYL
# T1 sequence (P28472 whole entry): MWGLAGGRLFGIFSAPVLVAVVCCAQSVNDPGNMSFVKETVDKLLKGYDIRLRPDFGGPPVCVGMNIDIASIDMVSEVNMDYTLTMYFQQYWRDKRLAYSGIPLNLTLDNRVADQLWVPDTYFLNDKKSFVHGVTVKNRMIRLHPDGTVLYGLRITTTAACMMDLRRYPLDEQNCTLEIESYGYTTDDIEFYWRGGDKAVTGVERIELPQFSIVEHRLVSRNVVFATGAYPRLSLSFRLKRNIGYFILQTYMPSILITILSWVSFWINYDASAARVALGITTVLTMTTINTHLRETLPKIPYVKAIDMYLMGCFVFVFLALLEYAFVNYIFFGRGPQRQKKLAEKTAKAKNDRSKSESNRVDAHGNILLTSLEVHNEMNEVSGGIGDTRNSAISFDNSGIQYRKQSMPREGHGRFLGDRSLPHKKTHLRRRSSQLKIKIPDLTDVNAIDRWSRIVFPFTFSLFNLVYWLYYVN
# T1 sequence (P34903 whole entry): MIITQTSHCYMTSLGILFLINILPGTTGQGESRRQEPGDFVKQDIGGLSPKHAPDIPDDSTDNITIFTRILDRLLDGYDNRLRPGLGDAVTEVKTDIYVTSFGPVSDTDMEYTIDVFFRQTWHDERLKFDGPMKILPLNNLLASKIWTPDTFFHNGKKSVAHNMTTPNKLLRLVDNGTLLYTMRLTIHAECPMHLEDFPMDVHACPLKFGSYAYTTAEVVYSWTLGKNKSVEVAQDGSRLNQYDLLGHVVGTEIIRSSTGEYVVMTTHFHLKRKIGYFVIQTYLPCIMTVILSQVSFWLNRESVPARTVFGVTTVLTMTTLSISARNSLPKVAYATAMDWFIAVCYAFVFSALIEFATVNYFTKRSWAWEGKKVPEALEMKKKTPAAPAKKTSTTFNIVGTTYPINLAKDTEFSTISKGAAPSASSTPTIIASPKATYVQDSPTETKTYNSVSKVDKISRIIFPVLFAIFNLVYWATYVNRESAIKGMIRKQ
# In short: (§1)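 Membranes from L(tk-) cells stably expressing human α1, α3 or α5 β3γ2 in 50 mM Tris pH 7.4. [3H]Ro15-1788 at 1.8 nM final, 30 min at 24 °C. Nonspecific binding set with 10 µM flunitrazepam, total binding in 0.1% DMSO. Filtration, scintillation counting. Ki is mean ± SEM of ≥3 independent determinations.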
# [2] = Half life of compound determined after iv administration at 1 mg/kg dose as a solution(1 mg/mL) in a PEG 300:H2O(3:1); assay type: ADME, organism-based; design: dose 1 mg/kg, route intravenous; conditions: rat, in vivo
# In short: (§2)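 Single rat, cannulated, given 100 units heparin, recovered 48 h, fasted overnight. Dosed 1 mg/kg iv bolus (1 mL/kg) in PEG 300:water 3:1. Serial blood sampled to 6 h and plasma analysed by LC-MS/MS with diazepam internal standard. Cl in mL/min/kg from plasma, T1/2 in hours from 1–3 h data, Vdss in L/kg.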
# [3] = target: GABA-A receptor; alpha-5/beta-3/gamma-2 (Homo sapiens) (UniProt P18507+P28472+P31644); assay: Maximum inhibition of GABA EC20 response at GABA-A receptor alpha-5-beta-3-gamma-2, n=4; assay type: protein-complex assay
# In short: (§3)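 Whole-cell patch clamp of L(tk-) cells stably expressing human α1, α3 or α5 β3γ2s, perfused with bicarbonate saline pH 7.2, CsCl pipette solution pH 7.3. Drugs applied by double-barrelled pipette; GABA in 5 s pulses at 30 s intervals. Modulation measured against a GABA EC20 set for each cell; curves fitted to a Hill equation.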
# [4] = Low volume of distribution of compound determined after iv administration at 1 mg/kg dose as a solution(1 mg/mL) in a PEG 300:H2O(3:1); assay type: ADME, organism-based; design: dose 1 mg/kg, route intravenous; conditions: rat, in vivo, read-out: Vdss; in short: as §2
# [5] = target: T2, GABA-A receptor; alpha-1/beta-3/gamma-2 (Homo sapiens, UniProt P14867+P18507+P28472); assay: Displacement of [3H]-Ro- 15-1788 binding from human recombinant Gamma-aminobutyric acid A receptor alpha-1-beta-3-gamma-2 expressed in mouse fibroblast L(tk-) cells (30 min at 24 degrees C, pH 7.4); assay type: cell-based; in short: as §1
# T2 sequence (P14867 whole entry): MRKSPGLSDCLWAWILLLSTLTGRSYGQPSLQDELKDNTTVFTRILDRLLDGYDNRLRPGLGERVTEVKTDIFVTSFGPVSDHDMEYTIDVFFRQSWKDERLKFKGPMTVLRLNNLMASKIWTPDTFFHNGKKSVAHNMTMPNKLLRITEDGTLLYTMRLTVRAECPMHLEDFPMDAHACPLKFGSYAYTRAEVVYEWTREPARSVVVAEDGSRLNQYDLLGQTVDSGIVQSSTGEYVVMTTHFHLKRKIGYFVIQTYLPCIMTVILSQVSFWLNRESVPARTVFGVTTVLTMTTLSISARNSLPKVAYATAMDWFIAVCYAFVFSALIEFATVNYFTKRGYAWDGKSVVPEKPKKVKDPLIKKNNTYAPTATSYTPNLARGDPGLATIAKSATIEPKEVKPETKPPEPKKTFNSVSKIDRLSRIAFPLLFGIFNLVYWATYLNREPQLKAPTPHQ
# T2 sequence (P18507 whole entry): T1 sequence (P18507 whole entry)
# T2 sequence (P28472 whole entry): T1 sequence (P28472 whole entry)
# [6] = target: T2, GABA-A receptor; alpha-1/beta-3/gamma-2; assay: Negative logarithm of effective concentration against GABA-A alpha-1-beta-3-gamma-2 receptor; assay type: protein-complex assay; in short: as §3
structure (smiles),measurement,setting,value
N#Cc1cccc(-c2cnnc(-c3ccccc3)c2)c1,Ki,[1],14 nM
same,half-life,[2],36 min
same,Maximum inhibition,[3],-37%
same,Vd,[4],1.5 L/kg
same,Ki,[5],7 nM
same,EC50,[6],2.95 nM
